Format in all cases: physicochemical
Series [1] can be described thus: Ionization constant (pKa1) values were determined by potentiometric titrations. Particulars: read-out: pKa1.
A short description of series [2]: Distribution coefficient between n-octanol and hanks buffered saline solution. In outline:
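Distribution between n-octanol and Hanks buffered saline at pH 7.4, measured by the shake-flask method.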

Series [3] in a line: Ionization constant (pKa2) values were determined by potentiometric titrations. Particulars: read-out: pKa2.
A short description of series [4]: pKa1 values were determined by potentiometric titrations. As to conditions: read-out: pKa1.
Series [5] is described as follows: pKa2 values were determined by potentiometric titrations. As to conditions: read-out: pKa2.

Residues, ends and D or L forms follow the SMILES beside them.

In the case of `CC(=O)NCC(=O)N[C@@H](CC(C)C)C(=O)N[C@@H](CC(=O)O)C(=O)N(C)[C@@H](Cc1ccccc1)C(N)=O` (HELM PEPTIDE1{[ac].G.L.D.[meF].[am]}$$$$V2.0), the pKa in series [1] stood at 3.93.
`CC(=O)NCC(=O)N(C)CC(=O)N[C@@H](CC(C)C)C(=O)N[C@@H](Cc1ccccc1)C(N)=O` (HELM PEPTIDE1{[ac].G.[Sar].L.F.[am]}$$$$V2.0) came in with a log distribution coefficient (logD) in series [2] of 0.05.
For `CC(=O)N[C@@H](Cc1ccc(O)cc1)C(=O)NCC(=O)NCC(=O)N[C@@H](CCC(N)=O)C(N)=O` (Ac-YGGQ-NH2), the log distribution coefficient (logD) in series [2] was -2.59.
Same read-out and setting: with `CC(=O)N[C@@H](CO)C(=O)N(C)[C@@H](Cc1ccccc1)C(=O)NCC(=O)NCC(N)=O` (HELM PEPTIDE1{[ac].S.[meF].G.G.[am]}$$$$V2.0) the figure was -1.51; with `CC(=O)N[C@@H](Cc1ccccc1)C(=O)N[C@@H](CC(C)C)C(=O)N[C@H](C(=O)N(C)[C@@H](CC(C)C)C(N)=O)C(C)C` (HELM PEPTIDE1{[ac].F.L.V.[meL].[am]}$$$$V2.0), 2.42.
Turning to `CC(=O)NCC(=O)N(C)[C@@H](Cc1ccccc1)C(=O)N[C@@H](CCCCN)C(=O)N[C@@H](CC(=O)O)C(N)=O` (HELM PEPTIDE1{[ac].G.[meF].K.D.[am]}$$$$V2.0), the pKa in series [1] came to 3.78; in series [3] it was 10.3.
For `CC(=O)N[C@@H](CC(=O)O)C(=O)N[C@@H](CCC(N)=O)C(=O)N[C@@H](CC(C)C)C(=O)N[C@@H](Cc1ccccc1)C(N)=O` (Ac-DQLF-NH2), in series [4], the pKa was 3.97. For the same compound, in series [2], the logD is above -2.5.
For the compound `CC(=O)N[C@@H](CCCCN)C(=O)N(C)CC(=O)N[C@@H](Cc1ccc(O)cc1)C(=O)N(C)[C@@H](CC(=O)O)C(N)=O` (HELM PEPTIDE1{[ac].K.[Sar].Y.[meD].[am]}$$$$V2.0), the pKa in series [1] worked out at 3.6; in series [3], 9.69.
Regarding `CC(=O)N[C@@H](Cc1ccccc1)C(=O)N[C@@H](CCC(N)=O)C(=O)N[C@@H](CCCCN)C(=O)N(C)[C@@H](CC(C)C)C(N)=O` (HELM PEPTIDE1{[ac].F.Q.K.[meL].[am]}$$$$V2.0), the pKa in series [5] stood at 10.1.
Consider `CC(=O)N[C@@H](CCCCN)C(=O)N(C)[C@@H](Cc1ccccc1)C(=O)NCC(=O)N(C)[C@@H](CC(C)C)C(N)=O` (HELM PEPTIDE1{[ac].K.[meF].G.[meL].[am]}$$$$V2.0), for which the pKa in series [5] was 9.94. This compound also returned a logD in series [2] of -1.33.
In series [2], `CC(=O)N[C@@H](Cc1ccccc1)C(=O)N1CCC[C@H]1C(=O)N[C@@H](Cc1ccccc1)C(=O)N[C@@H](Cc1ccc(O)cc1)C(N)=O` (Ac-FPFY-NH2) yielded a logD of 1.64.

(Values after ChEMBL document CHEMBL1133099, “Structure-property model for membrane partitioning of oligopeptides” (J Med Chem, 2000).)
